Active and inactive are the calls of the source. The calls are words filed in the database; no cut-off is given here.
Experiments:
[1] = Antiproliferative activity against human SGC7901 cells after 72 hrs by MTT assay; format: functional, cell-based; conditions: SGC-7901, 72 h
How it was run: (§1)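 Cells were seeded at 1–3 × 10⁴/well, depending on growth rate, and grown 24 h. Triplicate wells were then exposed to agents for 72 h at 37 °C in 5% CO₂. IC50 is the concentration giving 50% absorbance reduction versus vehicle, averaged from ≥3 independent experiments. SGC-7901 and HT-1080 were cultured in RPMI-1640 with 10% FBS.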

[2] = Antiproliferative activity against human HT1080 cells after 72 hrs by MTT assay; format: functional, cell-based; conditions: HT-1080, 72 h; how it was run: as §1
KB = experiment: Antiproliferative activity against human KB cells after 72 hrs by MTT assay; format: functional, cell-based; how it was run: as §1
Tubulin (Homo sapiens) [3] = molecular target: T1, Tubulin (Homo sapiens) (UniProt P68371+Q9H4B7+P0DPH7+P68366+Q13509+Q71U36+P04350+Q3ZCM7+P07437+P68363+Q9BQE3+Q6PEY2+Q13885+Q9BVA1+Q9BUF5); experiment: Inhibition of tubulin (unknown origin) polymerization measured for 90 mins by fluorescence assay; format: protein-complex assay
Tubulin (Homo sapiens) [4] = molecular target: T1, Tubulin (Homo sapiens); experiment: Inhibition of tubulin (unknown origin) polymerization at 1 uM measured for 90 mins by fluorescence assay; format: protein-complex assay
Tubulin (Homo sapiens) [5] = molecular target: T1, Tubulin (Homo sapiens); experiment: Inhibition of tubulin (unknown origin) polymerization at 2 uM measured for 90 mins by fluorescence assay; format: protein-complex assay
Tubulin (Homo sapiens) [6] = molecular target: T1, Tubulin (Homo sapiens); experiment: Inhibition of tubulin (unknown origin) polymerization at 4 uM measured for 90 mins by fluorescence assay; format: protein-complex assay
Tubulin (Homo sapiens) [7] = molecular target: T1, Tubulin (Homo sapiens); experiment: Inhibition of tubulin (unknown origin) polymerization at 8 uM measured for 90 mins by fluorescence assay; format: protein-complex assay
HT-1080 [8] = experiment: Disruption of microtubule network in human HT1080 cells assessed as cell rounding at 2 times IC50 after 12 hrs by immunofluorescence staining method; format: cell-based
How it was run: (§2)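 HT-1080 cells seeded at 1 × 10⁴/well, grown 24 h, then given vehicle or agent for 12 h. Fixed in 4% formaldehyde/PBS 30 min at −20 °C, permeabilised with 0.1% Triton X-100 5 min, and blocked with 5% BSA. Anti-α-tubulin (1:100) applied overnight at 4 °C, then FITC anti-mouse secondary (1:1000) 3 h at 37 °C, with DAPI counterstain.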

[9] = Cell cycle arrest in human HT1080 cells assessed as accumulation at sub-G1 phase at 50 nM after 24 hrs using propidium iodide staining by FACScan flow cytometry; format: functional, cell-based; conditions: HT-1080
How it was run: (§3)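 HT-1080 cells (8 × 10⁴) exposed 24 h to test agent or 0.05% DMSO vehicle. Harvested by centrifugation, PBS-washed, fixed in ice-cold 70% ethanol, then RNase-treated 30 min at 37 °C. Propidium iodide 50 µg/mL applied 30 min at 4 °C in the dark before FACScan flow cytometry. Repeated at least three times.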

[10] = Cell cycle arrest in human HT1080 cells assessed as accumulation at G0/G1 phase at 50 nM after 24 hrs using propidium iodide staining by FACScan flow cytometry (Rvb =52.17 %); format: functional, cell-based; conditions: HT-1080; how it was run: as §3
[11] = Cell cycle arrest in human HT1080 cells assessed as accumulation at S phase at 50 nM after 24 hrs using propidium iodide staining by FACScan flow cytometry (reference value: 18.56 %); format: functional, cell-based; conditions: HT-1080; how it was run: as §3
[12] = Cell cycle arrest in human HT1080 cells assessed as accumulation at G2/M phase at 50 nM after 24 hrs using propidium iodide staining by FACScan flow cytometry (reference value: 29.27 %); format: functional, cell-based; conditions: HT-1080; how it was run: as §3
[13] = Cell cycle arrest in human HT1080 cells assessed as accumulation at G2/M phase after 24 hrs using propidium iodide staining by FACScan flow cytometry; format: functional, cell-based; conditions: HT-1080; how it was run: as §3
[14] = Cell cycle arrest in human HT1080 cells assessed as accumulation at sub-G1 phase at 75 nM after 24 hrs using propidium iodide staining by FACScan flow cytometry; format: functional, cell-based; conditions: HT-1080; how it was run: as §3
[15] = Cell cycle arrest in human HT1080 cells assessed as accumulation at G0/G1 phase at 75 nM after 24 hrs using propidium iodide staining by FACScan flow cytometry (Rvb =52.17 %); format: functional, cell-based; conditions: HT-1080; how it was run: as §3
[16] = Cell cycle arrest in human HT1080 cells assessed as accumulation at S phase at 75 nM after 24 hrs using propidium iodide staining by FACScan flow cytometry (reference value: 18.56 %); format: functional, cell-based; conditions: HT-1080; how it was run: as §3
[17] = Cell cycle arrest in human HT1080 cells assessed as accumulation at G2/M phase at 75 nM after 24 hrs using propidium iodide staining by FACScan flow cytometry (reference value: 29.27 %); format: functional, cell-based; conditions: HT-1080; how it was run: as §3
[18] = Cell cycle arrest in human HT1080 cells assessed as accumulation at sub-G1 phase at 100 nM after 24 hrs using propidium iodide staining by FACScan flow cytometry; format: functional, cell-based; conditions: HT-1080; how it was run: as §3
[19] = Cell cycle arrest in human HT1080 cells assessed as accumulation at G0/G1 phase at 100 nM after 24 hrs using propidium iodide staining by FACScan flow cytometry (Rvb =52.17 %); format: functional, cell-based; conditions: HT-1080; how it was run: as §3
[20] = Cell cycle arrest in human HT1080 cells assessed as accumulation at S phase at 100 nM after 24 hrs using propidium iodide staining by FACScan flow cytometry (reference value: 18.56 %); format: functional, cell-based; conditions: HT-1080; how it was run: as §3
[21] = Cell cycle arrest in human HT1080 cells assessed as accumulation at G2/M phase at 100 nM after 24 hrs using propidium iodide staining by FACScan flow cytometry (reference value: 29.27 %); format: functional, cell-based; conditions: HT-1080; how it was run: as §3
[22] = Cell cycle arrest in human HT1080 cells assessed as accumulation at sub-G1 phase at 150 nM after 24 hrs using propidium iodide staining by FACScan flow cytometry; format: functional, cell-based; conditions: HT-1080; how it was run: as §3
[23] = Cell cycle arrest in human HT1080 cells assessed as accumulation at G0/G1 phase at 150 nM after 24 hrs using propidium iodide staining by FACScan flow cytometry (Rvb =52.17 %); format: functional, cell-based; conditions: HT-1080; how it was run: as §3
[24] = Cell cycle arrest in human HT1080 cells assessed as accumulation at S phase at 150 nM after 24 hrs using propidium iodide staining by FACScan flow cytometry (reference value: 18.56 %); format: functional, cell-based; conditions: HT-1080; how it was run: as §3
[25] = Cell cycle arrest in human HT1080 cells assessed as accumulation at G2/M phase at 150 nM after 24 hrs using propidium iodide staining by FACScan flow cytometry (reference value: 29.27 %); format: functional, cell-based; conditions: HT-1080; how it was run: as §3
[26] = Cell cycle arrest in human HT1080 cells assessed as accumulation at sub-G1 phase at 25 nM after 24 hrs using propidium iodide staining by FACScan flow cytometry; format: functional, cell-based; conditions: HT-1080; how it was run: as §3
[27] = Cell cycle arrest in human HT1080 cells assessed as accumulation at G0/G1 phase at 25 nM after 24 hrs using propidium iodide staining by FACScan flow cytometry (Rvb =52.17 %); format: functional, cell-based; conditions: HT-1080; how it was run: as §3
[28] = Cell cycle arrest in human HT1080 cells assessed as accumulation at S phase at 25 nM after 24 hrs using propidium iodide staining by FACScan flow cytometry (reference value: 18.56 %); format: functional, cell-based; conditions: HT-1080; how it was run: as §3
[29] = Cell cycle arrest in human HT1080 cells assessed as accumulation at G2/M phase at 25 nM after 24 hrs using propidium iodide staining by FACScan flow cytometry (reference value: 29.27 %); format: functional, cell-based; conditions: HT-1080; how it was run: as §3
HT-1080 [30] = experiment: Disruption of microtubule network in human HT1080 cells assessed as cell detachment at 2 times IC50 after 12 hrs by immunofluorescence staining method; format: cell-based; how it was run: as §2
HT-1080 [31] = experiment: Disruption of microtubule network in human HT1080 cells assessed as loss of the radial distribution of structured microtubules at 2 times IC50 after 12 hrs by immunofluorescence staining method; format: cell-based; how it was run: as §2

CCOc1ccc(-c2n[se]nc2-c2cc(OC)c(OC)c(OC)c2)cc1Br
IC50 [1]: 12.8 µM
IC50 [2]: 3.46 µM
IC50 (KB): 0.93 µM

c1ccc2cc(-c3n[se]nc3-c3ccc4c(c3)OCO4)ccc2c1
IC50 [1]: 17.3 µM
IC50 [2]: 23.3 µM
IC50 (KB): 10.4 µM

COc1ccc(-c2n[se]nc2-c2cc(OC)c(OC)c(OC)c2)cc1
IC50 [1]: 0.063 µM
IC50 [2]: 0.084 µM
IC50 (KB): 0.031 µM

CCOc1ccc(-c2n[se]nc2-c2cc(OC)c(OC)c(OC)c2)cc1
IC50 [1]: 0.23 µM
IC50 [2]: 0.16 µM
IC50 (KB): 0.42 µM

COc1cc(-c2n[se]nc2-c2cccc(OCc3ccccc3)c2)cc(OC)c1OC
IC50 [1]: > 30 µM
IC50 [2]: > 30 µM
IC50 (KB): 10.7 µM

COc1ccc(-c2n[se]nc2-c2cc(OC)c(OC)c(OC)c2)cc1OCc1ccccc1
IC50 [1]: > 30 µM
IC50 [2]: > 30 µM
IC50 (KB): > 30 µM

COc1ccc(-c2n[se]nc2-c2cc(OC)c(OC)c(OC)c2)cc1Br
IC50 [1]: > 30 µM
IC50 [2]: 2.59 µM
IC50 (KB): 3.06 µM

COc1ccc(-c2n[se]nc2-c2cc(OC)c(OC)c(OC)c2)cc1N
IC50 [1]: 0.021 µM
IC50 [2]: 0.026 µM
IC50 (KB): 0.011 µM

COc1ccc(-c2n[se]nc2-c2cc(OC)c(OC)c(OC)c2)cc1[N+](=O)[O-]
IC50 [1]: > 30 µM
IC50 [2]: 24.8 µM
IC50 (KB): 10.1 µM

COc1cc(-c2n[se]nc2-c2ccc(O)c(Br)c2)cc(OC)c1OC
IC50 [1]: > 30 µM
IC50 [2]: 16.4 µM
IC50 (KB): 4.8 µM

CNc1cc(-c2n[se]nc2-c2cc(OC)c(OC)c(OC)c2)ccc1OC
IC50 [1]: > 30 µM
IC50 [2]: 0.98 µM
IC50 (KB): 1.52 µM

COc1ccc(-c2n[se]nc2-c2ccc3c(c2)OCO3)cc1O
IC50 [1]: 3.68 µM
IC50 [2]: 0.73 µM
IC50 (KB): 2.38 µM

COc1cc(-c2n[se]nc2-c2ccc(O)cc2)cc(OC)c1OC
IC50 [1]: > 30 µM
IC50 [2]: 15 µM
IC50 (KB): 15.8 µM

COc1ccc(-c2n[se]nc2-c2ccc3c(c2)OCO3)cc1N
IC50 [1]: > 30 µM
IC50 [2]: 13.5 µM
IC50 (KB): 1.87 µM

COc1ccc(-c2n[se]nc2-c2cc(OC)c(OC)c(OC)c2)cc1O
IC50 [1]: 0.019 µM
IC50 [2]: 0.021 µM
IC50 (KB): 0.0039 µM
inhibition (Tubulin (Homo sapiens) [3]): Dose-dependent effect
inhibition (Tubulin (Homo sapiens) [4]): 20.4%
inhibition (Tubulin (Homo sapiens) [5]): 48.8%
inhibition (Tubulin (Homo sapiens) [6]): 65%
inhibition (Tubulin (Homo sapiens) [7]): 97.6%
Activity (HT-1080 [8]): Active
Activity [9]: 2.47%
Activity [10]: 49.1%
Activity [11]: 16%
Activity [12]: 32.4%
Activity [13]: Dose-dependent effect
Activity [14]: 4.39%
Activity [15]: 37.2%
Activity [16]: 13.3%
Activity [17]: 45.2%
Activity [18]: 18.1%
Activity [19]: 5.46%
Activity [20]: 4.07%
Activity [21]: 72.4%
Activity [22]: 10.9%
Activity [23]: 2.61%
Activity [24]: 5.82%
Activity [25]: 80.7%
Activity [26]: 15.7%
Activity [27]: 3.93%
Activity [28]: 3.1%
Activity [29]: 71.9%
Activity (HT-1080 [30]): Active
Activity (HT-1080 [31]): Active

CCOc1ccc(-c2n[se]nc2-c2cc(OC)c(OC)c(OC)c2)cc1N
IC50 [1]: 0.14 µM
IC50 [2]: 10.1 µM
IC50 (KB): 0.099 µM

COc1cc(-c2n[se]nc2-c2ccc3ccccc3c2)cc(OC)c1OC
IC50 [1]: 2.35 µM
IC50 [2]: 1.11 µM
IC50 (KB): 0.77 µM

COc1ccc(/C=C\c2cc(OC)c(OC)c(OC)c2)cc1O [COMBRETASTATIN A4]
IC50 [1]: 0.028 µM
IC50 [2]: 0.0076 µM
IC50 (KB): 0.013 µM

COc1ccc(-c2n[se]nc2-c2ccc3c(c2)OCO3)cc1
IC50 [1]: 8.28 µM
IC50 [2]: > 30 µM
IC50 (KB): 5.21 µM

COc1ccc(-c2n[se]nc2-c2ccc3c(c2)OCO3)cc1[N+](=O)[O-]
IC50 [1]: > 30 µM
IC50 [2]: > 30 µM
IC50 (KB): > 30 µM

COc1cc(-c2n[se]nc2-c2cccc(O)c2)cc(OC)c1OC
IC50 [1]: > 30 µM
IC50 [2]: 5.98 µM
IC50 (KB): > 30 µM

COc1cc(-c2n[se]nc2-c2ccc(Br)cc2)cc(OC)c1OC
IC50 [1]: 10.9 µM
IC50 [2]: 7.4 µM
IC50 (KB): 7.86 µM

Source: ChEMBL document CHEMBL3351818, “Synthesis and biological evaluation of novel 3,4-diaryl-1,2,5-selenadiazol analogues of combretastatin A-4” (Eur J Med Chem, 2014)
